Measurements: ChEMBL document CHEMBL5058577, “EUbOPEN Chemogenomics Library 2 (Multiplex)” (2022)

System: U2OS
Assay: Multiplex assay against U2OS
Assay type: toxicity, cell-based
Details: human
In short: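 On a CQ1 microscope at 37°C and 5% CO2, live cells were imaged after compound addition. They had been stained at seeding with Hoechst33342, BioTracker Green Microtubule Cytoskeleton Dye, MitoTracker Red and Annexin V Alexa Fluor 680. CellPathfinder machine-learning gating assigned cells to Hoechst high-intensity objects or normal cells, normal cells to healthy, pyknosed or fragmented nuclei, and pyknosed cells to mitotic or apoptotic. Tubulin, mitochondrial-mass and membrane-permeability phenotypes are per cents of healthy-nucleus cells.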

[1] = 12 h, 1 µM, compound concentration 1 uM, replicate 1
[2] = 12 h, 1 µM, compound concentration 1 uM, replicate 2
[3] = 12 h, 10 µM, compound concentration 10 uM, replicate 1
[4] = 12 h, 10 µM, compound concentration 10 uM, replicate 2
[5] = 24 h, 1 µM, compound concentration 1 uM, replicate 1
[6] = 24 h, 1 µM, compound concentration 1 uM, replicate 2
[7] = 24 h, 10 µM, compound concentration 10 uM, replicate 1
[8] = 24 h, 10 µM, compound concentration 10 uM, replicate 2
[9] = 48 h, 1 µM, compound concentration 1 uM, replicate 1
[10] = 48 h, 1 µM, compound concentration 1 uM, replicate 2
[11] = 48 h, 10 µM, compound concentration 10 uM, replicate 1
[12] = 48 h, 10 µM, compound concentration 10 uM, replicate 2

Cl.N=C(N)NC(=O)Cc1c(Cl)cccc1Cl [GUANFACINE HYDROCHLORIDE]
Population Apoptotic (%) [1]: 80%
Population Fragmented Nuclei (%) [1]: 28%
Population Healthy Nuclei (%) [1]: 55%
Population Hoechst High Intensity Objects (%) [1]: 4%
Population Membrane Permeable-Phenotype (%) [1]: 5%
Population Mitochondria Different-Phenotype (%) [1]: 1%
Population Mitotic Cells (%) [1]: 19%
Population Normal (%) [1]: 95%
Population Pyknosed Nuclei (%) [1]: 16%
Population Tubulin-Different-Phenotype (%) [1]: 2%
Total Cell Count [1]: 165
Population Apoptotic (%) [2]: 100%
Population Fragmented Nuclei (%) [2]: 20%
Population Healthy Nuclei (%) [2]: 72%
Population Hoechst High Intensity Objects (%) [2]: 2%
Population Membrane Permeable-Phenotype (%) [2]: 8%
Population Mitochondria Different-Phenotype (%) [2]: 2%
Population Mitotic Cells (%) [2]: 0%
Population Normal (%) [2]: 97%
Population Pyknosed Nuclei (%) [2]: 7%
Population Tubulin-Different-Phenotype (%) [2]: 6%
Total Cell Count [2]: 129
Population Apoptotic (%) [3]: 87%
Population Fragmented Nuclei (%) [3]: 27%
Population Healthy Nuclei (%) [3]: 61%
Population Hoechst High Intensity Objects (%) [3]: 1%
Population Membrane Permeable-Phenotype (%) [3]: 10%
Population Mitochondria Different-Phenotype (%) [3]: 3%
Population Mitotic Cells (%) [3]: 12%
Population Normal (%) [3]: 98%
Population Pyknosed Nuclei (%) [3]: 11%
Population Tubulin-Different-Phenotype (%) [3]: 7%
Total Cell Count [3]: 280
Population Apoptotic (%) [4]: 77%
Population Fragmented Nuclei (%) [4]: 18%
Population Healthy Nuclei (%) [4]: 74%
Population Membrane Permeable-Phenotype (%) [4]: 12%
Population Mitochondria Different-Phenotype (%) [4]: 7%
Population Mitotic Cells (%) [4]: 22%
Population Pyknosed Nuclei (%) [4]: 7%
Population Tubulin-Different-Phenotype (%) [4]: 10%
Total Cell Count [4]: 130
Population Apoptotic (%) [5]: 75%
Population Fragmented Nuclei (%) [5]: 32%
Population Healthy Nuclei (%) [5]: 56%
Population Hoechst High Intensity Objects (%) [5]: 3%
Population Membrane Permeable-Phenotype (%) [5]: 5%
Population Mitochondria Different-Phenotype (%) [5]: 3%
Population Mitotic Cells (%) [5]: 25%
Population Normal (%) [5]: 96%
Population Pyknosed Nuclei (%) [5]: 10%
Population Tubulin-Different-Phenotype (%) [5]: 2%
Total Cell Count [5]: 194
Population Apoptotic (%) [6]: 83%
Population Fragmented Nuclei (%) [6]: 18%
Population Healthy Nuclei (%) [6]: 74%
Population Hoechst High Intensity Objects (%) [6]: 0%
Population Membrane Permeable-Phenotype (%) [6]: 8%
Population Mitochondria Different-Phenotype (%) [6]: 4%
Population Mitotic Cells (%) [6]: 16%
Population Normal (%) [6]: 99%
Population Pyknosed Nuclei (%) [6]: 7%
Population Tubulin-Different-Phenotype (%) [6]: 5%
Total Cell Count [6]: 160
Population Apoptotic (%) [7]: 84%
Population Fragmented Nuclei (%) [7]: 25%
Population Healthy Nuclei (%) [7]: 64%
Population Hoechst High Intensity Objects (%) [7]: 0%
Population Membrane Permeable-Phenotype (%) [7]: 9%
Population Mitochondria Different-Phenotype (%) [7]: 2%
Population Mitotic Cells (%) [7]: 15%
Population Normal (%) [7]: 99%
Population Pyknosed Nuclei (%) [7]: 9%
Population Tubulin-Different-Phenotype (%) [7]: 4%
Total Cell Count [7]: 326
Population Apoptotic (%) [8]: 83%
Population Fragmented Nuclei (%) [8]: 15%
Population Healthy Nuclei (%) [8]: 76%
Population Hoechst High Intensity Objects (%) [8]: 2%
Population Membrane Permeable-Phenotype (%) [8]: 10%
Population Mitochondria Different-Phenotype (%) [8]: 4%
Population Mitotic Cells (%) [8]: 16%
Population Normal (%) [8]: 97%
Population Pyknosed Nuclei (%) [8]: 7%
Population Tubulin-Different-Phenotype (%) [8]: 5%
Total Cell Count [8]: 160
Population Apoptotic (%) [9]: 89%
Population Fragmented Nuclei (%) [9]: 28%
Population Healthy Nuclei (%) [9]: 60%
Population Hoechst High Intensity Objects (%) [9]: 2%
Population Membrane Permeable-Phenotype (%) [9]: 4%
Population Mitochondria Different-Phenotype (%) [9]: 3%
Population Mitotic Cells (%) [9]: 10%
Population Normal (%) [9]: 97%
Population Pyknosed Nuclei (%) [9]: 10%
Population Tubulin-Different-Phenotype (%) [9]: 3%
Total Cell Count [9]: 262
Population Apoptotic (%) [10]: 90%
Population Fragmented Nuclei (%) [10]: 16%
Population Healthy Nuclei (%) [10]: 73%
Population Hoechst High Intensity Objects (%) [10]: 3%
Population Membrane Permeable-Phenotype (%) [10]: 8%
Population Mitochondria Different-Phenotype (%) [10]: 4%
Population Mitotic Cells (%) [10]: 9%
Population Normal (%) [10]: 96%
Population Tubulin-Different-Phenotype (%) [10]: 6%
Total Cell Count [10]: 217
Population Apoptotic (%) [11]: 90%
Population Fragmented Nuclei (%) [11]: 21%
Population Healthy Nuclei (%) [11]: 68%
Population Hoechst High Intensity Objects (%) [11]: 2%
Population Membrane Permeable-Phenotype (%) [11]: 8%
Population Mitochondria Different-Phenotype (%) [11]: 3%
Population Mitotic Cells (%) [11]: 9%
Population Normal (%) [11]: 97%
Population Pyknosed Nuclei (%) [11]: 10%
Population Tubulin-Different-Phenotype (%) [11]: 4%
Total Cell Count [11]: 440
Population Apoptotic (%) [12]: 95%
Population Fragmented Nuclei (%) [12]: 14%
Population Healthy Nuclei (%) [12]: 74%
Population Hoechst High Intensity Objects (%) [12]: 1%
Population Membrane Permeable-Phenotype (%) [12]: 10%
Population Mitochondria Different-Phenotype (%) [12]: 1%
Population Mitotic Cells (%) [12]: 4%
Population Normal (%) [12]: 98%
Population Pyknosed Nuclei (%) [12]: 11%
Population Tubulin-Different-Phenotype (%) [12]: 3%
Total Cell Count [12]: 213
